Assay results taken from ChEMBL document CHEMBL5370658, “Development of First-in-Class Dual Sirt2/HDAC6 Inhibitors as Molecular Tools for Dual Inhibition of Tubulin Deacetylation” (J Med Chem, 2023).
Calls of active or inactive are those of the source. The calls are words filed in the database; no cut-off is given here.

Experiments:
[1] = biological target: T1, Protein deacetylase HDAC6 (Homo sapiens) (UniProt Q9UBN7); test: Binding affinity to HDAC6 in human MCF7 cells assessed as target engagement by measuring rescue of PROTAC induced protein degradation at 20 uM preincubated with compound for 30 mins followed by PROTAC 4-((5-(8-(2-((2-(2,6-dioxopiperidin-3-yl)-1,3-dioxoisoindolin-4 yl)oxy)acetamido)octanamido)-2-meth …; type: cell-based; conditions: time 6.5 hrs
T1 sequence (whole entry): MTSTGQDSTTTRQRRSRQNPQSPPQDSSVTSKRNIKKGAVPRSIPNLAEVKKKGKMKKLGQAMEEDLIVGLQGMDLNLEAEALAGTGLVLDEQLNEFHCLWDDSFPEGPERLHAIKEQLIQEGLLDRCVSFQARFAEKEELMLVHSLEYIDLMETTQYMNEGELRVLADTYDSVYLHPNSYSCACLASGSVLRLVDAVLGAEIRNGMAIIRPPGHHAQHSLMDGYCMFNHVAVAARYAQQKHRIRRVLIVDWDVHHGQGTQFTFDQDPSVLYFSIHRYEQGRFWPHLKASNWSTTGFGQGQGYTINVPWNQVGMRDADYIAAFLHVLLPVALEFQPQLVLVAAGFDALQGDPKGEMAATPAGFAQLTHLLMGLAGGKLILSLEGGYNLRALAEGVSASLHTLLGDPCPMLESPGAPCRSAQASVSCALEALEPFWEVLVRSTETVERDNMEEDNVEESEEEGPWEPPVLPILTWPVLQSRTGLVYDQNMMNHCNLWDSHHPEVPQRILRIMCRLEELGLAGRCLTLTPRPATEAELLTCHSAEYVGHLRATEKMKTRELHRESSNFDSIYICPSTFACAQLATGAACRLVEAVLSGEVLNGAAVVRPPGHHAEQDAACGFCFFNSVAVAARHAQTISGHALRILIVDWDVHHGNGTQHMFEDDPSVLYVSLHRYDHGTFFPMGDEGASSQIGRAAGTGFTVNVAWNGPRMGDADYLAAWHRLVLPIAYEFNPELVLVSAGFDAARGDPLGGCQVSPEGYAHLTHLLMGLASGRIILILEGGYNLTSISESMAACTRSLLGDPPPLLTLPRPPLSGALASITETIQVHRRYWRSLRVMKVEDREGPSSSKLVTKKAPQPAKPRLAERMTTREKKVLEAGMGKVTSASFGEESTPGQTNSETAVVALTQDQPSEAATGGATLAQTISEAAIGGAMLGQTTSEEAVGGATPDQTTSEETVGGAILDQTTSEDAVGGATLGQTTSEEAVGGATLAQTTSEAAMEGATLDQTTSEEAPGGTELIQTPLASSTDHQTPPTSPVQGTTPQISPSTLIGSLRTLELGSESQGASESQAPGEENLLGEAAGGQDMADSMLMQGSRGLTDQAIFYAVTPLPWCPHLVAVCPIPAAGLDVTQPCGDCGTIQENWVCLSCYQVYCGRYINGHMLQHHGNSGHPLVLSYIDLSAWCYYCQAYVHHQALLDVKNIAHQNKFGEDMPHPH

[2] = biological target: T2, Polyamine deacetylase HDAC10 (Homo sapiens) (UniProt Q969S8); test: Inhibition of HDAC10 (unknown origin) using Abz-SRGGK(STFA)FRR-NH2 as substrate at 6 to 20000 nM preincubated for 5 mins followed by substrate addition and measured every 30 secs for 30 mins by continuous fluorescence based assay; conditions: dose 6-20000 nM, time 35.0 min
T2 sequence (whole entry): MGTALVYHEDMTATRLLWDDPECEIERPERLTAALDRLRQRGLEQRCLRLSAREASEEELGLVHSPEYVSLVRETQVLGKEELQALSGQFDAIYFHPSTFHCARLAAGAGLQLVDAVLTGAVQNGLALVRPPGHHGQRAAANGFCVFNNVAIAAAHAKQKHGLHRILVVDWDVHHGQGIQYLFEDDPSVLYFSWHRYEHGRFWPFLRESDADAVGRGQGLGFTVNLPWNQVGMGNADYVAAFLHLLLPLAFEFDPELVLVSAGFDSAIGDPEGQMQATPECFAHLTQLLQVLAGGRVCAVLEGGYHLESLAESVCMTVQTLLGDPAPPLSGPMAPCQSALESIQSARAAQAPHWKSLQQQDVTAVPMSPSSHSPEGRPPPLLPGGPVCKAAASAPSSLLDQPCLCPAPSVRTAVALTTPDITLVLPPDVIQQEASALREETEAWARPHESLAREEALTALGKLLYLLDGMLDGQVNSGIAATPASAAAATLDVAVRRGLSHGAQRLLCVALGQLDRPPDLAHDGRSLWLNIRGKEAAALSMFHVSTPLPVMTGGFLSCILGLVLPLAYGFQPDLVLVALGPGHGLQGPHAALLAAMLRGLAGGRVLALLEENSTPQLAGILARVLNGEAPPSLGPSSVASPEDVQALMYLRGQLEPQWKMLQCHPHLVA
Summary of the method: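 Continuous fluorescence assay in 20 mM HEPES pH 7.4, 140 mM NaCl, 10 mM KCl, 1 mM TCEP, 0.2 mg/mL BSA, 3% DMSO final. Enzyme (HDAC4 5 nM, HDAC5 10 nM, HDAC7 5 nM, HDAC9 20 nM) preincubated with inhibitor at room temperature. HDAC10 (5 nM) instead in 20 mM HEPES pH 7.4, 0.5 mg/mL BSA. Initial slope used as activity.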

PC-3M-luc = conditions: Homo sapiens, dose 20.0 µM, time 5.0 hrs
[3] = biological target: Histone deacetylase 1/2/3 (Homo sapiens) (UniProt Q13547+O15379+Q92769); test: Inhibition of HDAC1/2/3 in human MCF7 cells assessed as increase in histone H3 acetylation at 10 to 20 uM incubated for 24 hrs by Western blot analysis; type: cell-based; conditions: dose 10-20 µM
[4] = biological target: NAD-dependent protein deacylase sirtuin-6 (Homo sapiens) (UniProt Q8N6T7); test: Inhibition of Sirt6 (unknown origin) using Ac-EALPKK(Myr)Y(NO2)GG-NH2 as substrate at 20 to 500 uM preincubated for 5 mins followed by enzyme addition and measured after 1 hr by RP-HPLC analysis; conditions: dose 20-500 µM, time 65.0 min
NAD-dependent protein deacylase sirtuin-6 (Homo sapiens), sequence (Q8N6T7 whole entry): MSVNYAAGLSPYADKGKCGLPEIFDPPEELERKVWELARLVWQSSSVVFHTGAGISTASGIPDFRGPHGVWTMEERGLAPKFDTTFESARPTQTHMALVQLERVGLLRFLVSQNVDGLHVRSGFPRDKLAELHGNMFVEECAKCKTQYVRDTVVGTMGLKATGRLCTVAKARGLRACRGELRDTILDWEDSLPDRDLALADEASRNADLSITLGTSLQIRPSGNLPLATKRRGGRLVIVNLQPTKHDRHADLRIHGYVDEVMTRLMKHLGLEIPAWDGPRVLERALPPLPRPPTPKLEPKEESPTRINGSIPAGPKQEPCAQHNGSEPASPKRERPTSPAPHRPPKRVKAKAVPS
Summary of the method: (§1)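 Discontinuous HPLC assay, 120 µL in 20 mM Tris pH 7.8, 150 mM NaCl, 5 mM MgCl2, 0.2 mg/mL BSA, 5% DMSO. Inhibitor preincubated at 37 °C with NAD+ (1 mM) and substrate (Sirt5 5 µM; Sirt6 20 µM). Started with enzyme (Sirt5 100 nM; Sirt6 500 nM). Quenched with TFA/ACN. Sirt5 read by A220, Sirt6 by A360 (nitrotyrosine). Performed once in duplicates; IC50 by nonlinear regression.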

[5] = biological target: NAD-dependent protein deacylase sirtuin-5, mitochondrial (Homo sapiens) (UniProt Q9NXA8); test: Inhibition of Sirt5 (unknown origin) using Bz-GVLK(Succ)EYGV-NH2 as substrate at 20 to 500 uM preincubated for 5 mins followed by enzyme addition and measured after 5 mins by RP-HPLC analysis; conditions: dose 20-500 µM, time 10.0 min
NAD-dependent protein deacylase sirtuin-5, mitochondrial (Homo sapiens), sequence (Q9NXA8 37-310 limits assumed): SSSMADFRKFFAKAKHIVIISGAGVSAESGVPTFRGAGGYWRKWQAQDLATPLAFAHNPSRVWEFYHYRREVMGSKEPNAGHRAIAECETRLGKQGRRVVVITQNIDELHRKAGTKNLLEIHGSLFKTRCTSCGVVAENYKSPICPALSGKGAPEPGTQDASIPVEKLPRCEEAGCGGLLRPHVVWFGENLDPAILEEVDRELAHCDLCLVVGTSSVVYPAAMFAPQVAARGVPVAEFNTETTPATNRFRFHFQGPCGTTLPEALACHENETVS
Summary of the method: as §1

Activity [1]: Active
inhibition [2]: inactive
inhibition [3]: inactive
inhibition [4]: inactive
inhibition [5]: inactive
SMILES: CCCCN(Cc1ccc(C(=O)NO)cc1)C(=O)CCCCn1cc(COc2cccc(Cc3cnc(NC(=O)CSc4nc(C)cc(C)n4)s3)c2)nn1
inhibition (PC-3M-luc): Active
